Results published in ChEMBL document CHEMBL1122887, “Structure-activity studies on the N-terminal region of growth hormone releasing factor” (1985).
The source made the active and inactive calls.

Tests used:
Rattus norvegicus [1] = experiment: Percent growth hormone releasing activity in anesthetized rat relative to hpGRF (1-29)NH2; type: functional
How it was run: (§1)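 In pentobarbital-anesthetized male Charles River rats (6–9/group), two subcutaneous analogue doses and GRF(1-29)NH₂ reference doses were given. Plasma GH was measured by radioimmunoassay in jugular blood taken 15 min post-injection. Relative potency with 95% confidence limits came from a four-point assay design by Pugsley's method. Not active means no activity at the doses tested.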

Rattus norvegicus [2] = experiment: Effect on plasma growth hormone in anesthetized rat at a dose of 5 ug/100 g of body weight; type: functional
How it was run: (§2)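 Male Charles River rats (175–350 g) anesthetized with sodium pentobarbital (6 mg/100 g body wt); 30 min later, 6–9 per group received a single subcutaneous 0.5-mL injection of saline, GRF(1-29)NH₂ reference, or one of two analogue doses. Jugular vein blood was drawn 15 min post-injection, and plasma GH was measured by radioimmunoassay, reported as ng/mL ± SE.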

Rattus norvegicus [3] = experiment: Effect on plasma growth hormone in anesthetized rat at a dose of 25 ug/100 g of body weight; type: functional; how it was run: as §2
Rattus norvegicus [4] = experiment: Percent growth hormone releasing activity in anesthetized rat relative to hpGRF (1-29)NH2; Not active; type: functional, organism-based; how it was run: as §1

| SMILES | Activity (Rattus norvegicus [1]) [%] | also measured |
| --- | --- | --- |
| CC[C@H](C)[C@H](NC(=O)[C@H](C)NC(=O)[C@H](CC(=O)O)NC(=O)[C@@H](C)NC(=O)[C@@H](N)Cc1ccc(O)cc1)C(=O)N[C@@H](Cc1ccccc1)C(=O)N[C@H](C(=O)N[C@@H](CC(N)=O)C(=O)N[C@@H](CO)C(=O)N[C@@H](Cc1ccc(O)cc1)C(=O)N[C@@H](CCCN=C(N)N)C(=O)N[C@@H](CCCCN)C(=O)N[C@H](C(=O)N[C@@H](CC(C)C)C(=O)NCC(=O)N[C@@H](CCC(N)=O)C(=O)N[C@@H](CC(C)C)C(=O)N[C@@H](CO)C(=O)N[C@@H](C)C(=O)N[C@@H](CCCN=C(N)N)C(=O)N[C@@H](CCCCN)C(=O)N[C@@H](CC(C)C)C(=O)N[C@@H](CC(C)C)C(=O)N[C@@H](CCC(N)=O)C(=O)N[C@@H](CC(=O)O)C(=O)N[C@H](C(=O)N[C@@H](CCSC)C(=O)N[C@@H](CO)C(=O)N[C@@H](CCCN=C(N)N)C(N)=O)[C@@H](C)CC)C(C)C)[C@@H](C)O | 5146 |  |
| CC[C@H](C)[C@H](NC(=O)[C@H](C)NC(=O)[C@H](CC(=O)O)NC(=O)[C@H](C)NC(=O)[C@H](Cc1ccc(O)cc1)NC(C)=O)C(=O)N[C@@H](Cc1ccccc1)C(=O)N[C@H](C(=O)N[C@@H](CC(N)=O)C(=O)N[C@@H](CO)C(=O)N[C@@H](Cc1ccc(O)cc1)C(=O)N[C@@H](CCCN=C(N)N)C(=O)N[C@@H](CCCCN)C(=O)N[C@H](C(=O)N[C@@H](CC(C)C)C(=O)NCC(=O)N[C@@H](CCC(N)=O)C(=O)N[C@@H](CC(C)C)C(=O)N[C@@H](CO)C(=O)N[C@@H](C)C(=O)N[C@@H](CCCN=C(N)N)C(=O)N[C@@H](CCCCN)C(=O)N[C@@H](CC(C)C)C(=O)N[C@@H](CC(C)C)C(=O)N[C@@H](CCC(N)=O)C(=O)N[C@@H](CC(=O)O)C(=O)N[C@H](C(=O)N[C@@H](CCSC)C(=O)N[C@@H](CO)C(=O)N[C@@H](CCCN=C(N)N)C(N)=O)[C@@H](C)CC)C(C)C)[C@@H](C)O | 1224 |  |
| CC[C@H](C)[C@H](NC(=O)[C@H](C)NC(=O)[C@H](CC(=O)O)NC(=O)[C@@H](C)NC(=O)[C@@H](Cc1ccc(O)cc1)NC(C)=O)C(=O)N[C@@H](Cc1ccccc1)C(=O)N[C@H](C(=O)N[C@@H](CC(N)=O)C(=O)N[C@@H](CO)C(=O)N[C@@H](Cc1ccc(O)cc1)C(=O)N[C@@H](CCCN=C(N)N)C(=O)N[C@@H](CCCCN)C(=O)N[C@H](C(=O)N[C@@H](CC(C)C)C(=O)NCC(=O)N[C@@H](CCC(N)=O)C(=O)N[C@@H](CC(C)C)C(=O)N[C@@H](CO)C(=O)N[C@@H](C)C(=O)N[C@@H](CCCN=C(N)N)C(=O)N[C@@H](CCCCN)C(=O)N[C@@H](CC(C)C)C(=O)N[C@@H](CC(C)C)C(=O)N[C@@H](CCC(N)=O)C(=O)N[C@@H](CC(=O)O)C(=O)N[C@H](C(=O)N[C@@H](CCSC)C(=O)N[C@@H](CO)C(=O)N[C@@H](CCCN=C(N)N)C(N)=O)[C@@H](C)CC)C(C)C)[C@@H](C)O (stereo in doubt; 1) | 993 |  |
| CC[C@H](C)[C@H](NC(=O)[C@H](C)NC(=O)[C@H](CC(=O)O)NC(=O)[C@@H](C)NC(=O)[C@@H](Cc1ccc(O)cc1)NC(C)=O)C(=O)N[C@@H](Cc1ccccc1)C(=O)N[C@H](C(=O)N[C@@H](CC(N)=O)C(=O)N[C@@H](CO)C(=O)N[C@@H](Cc1ccc(O)cc1)C(=O)N[C@@H](CCCN=C(N)N)C(=O)N[C@@H](CCCCN)C(=O)N[C@H](C(=O)N[C@@H](CC(C)C)C(=O)NCC(=O)N[C@@H](CCC(N)=O)C(=O)N[C@@H](CC(C)C)C(=O)N[C@@H](CO)C(=O)N[C@@H](C)C(=O)N[C@@H](CCCN=C(N)N)C(=O)N[C@@H](CCCCN)C(=O)N[C@@H](CC(C)C)C(=O)N[C@@H](CC(C)C)C(=O)N[C@@H](CCC(N)=O)C(=O)N[C@@H](CC(=O)O)C(=O)N[C@H](C(=O)N[C@@H](CCSC)C(=O)N[C@@H](CO)C(=O)N[C@@H](CCCN=C(N)N)C(N)=O)[C@@H](C)CC)C(C)C)[C@@H](C)O (stereo in doubt; 3) | 670 |  |
| CC[C@H](C)[C@H](NC(=O)[C@H](C)NC(=O)[C@H](CC(=O)O)NC(=O)[C@@H](C)NC(=O)[C@@H](Cc1ccc(O)cc1)NC(C)=O)C(=O)N[C@@H](Cc1ccccc1)C(=O)N[C@H](C(=O)N[C@@H](CC(N)=O)C(=O)N[C@@H](CO)C(=O)N[C@@H](Cc1ccc(O)cc1)C(=O)N[C@@H](CCCN=C(N)N)C(=O)N[C@@H](CCCCN)C(=O)N[C@H](C(=O)N[C@@H](CC(C)C)C(=O)NCC(=O)N[C@@H](CCC(N)=O)C(=O)N[C@@H](CC(C)C)C(=O)N[C@@H](CO)C(=O)N[C@@H](C)C(=O)N[C@@H](CCCN=C(N)N)C(=O)N[C@@H](CCCCN)C(=O)N[C@@H](CC(C)C)C(=O)N[C@@H](CC(C)C)C(=O)N[C@@H](CCC(N)=O)C(=O)N[C@@H](CC(=O)O)C(=O)N[C@H](C(=O)N[C@@H](CCSC)C(=O)N[C@@H](CO)C(=O)N[C@@H](CCCN=C(N)N)C(N)=O)[C@@H](C)CC)C(C)C)[C@@H](C)O (stereo in doubt; 6) [listing 1 of 2 here] |  | Activity (Rattus norvegicus [2]): 324 ng/mL; Activity (Rattus norvegicus [3]): 374 ng/mL |
| CC[C@H](C)[C@H](NC(=O)[C@H](C)NC(=O)[C@H](CC(=O)O)NC(=O)[C@@H](C)NC(=O)[C@@H](Cc1ccc(O)cc1)NC(C)=O)C(=O)N[C@@H](Cc1ccccc1)C(=O)N[C@H](C(=O)N[C@@H](CC(N)=O)C(=O)N[C@@H](CO)C(=O)N[C@@H](Cc1ccc(O)cc1)C(=O)N[C@@H](CCCN=C(N)N)C(=O)N[C@@H](CCCCN)C(=O)N[C@H](C(=O)N[C@@H](CC(C)C)C(=O)NCC(=O)N[C@@H](CCC(N)=O)C(=O)N[C@@H](CC(C)C)C(=O)N[C@@H](CO)C(=O)N[C@@H](C)C(=O)N[C@@H](CCCN=C(N)N)C(=O)N[C@@H](CCCCN)C(=O)N[C@@H](CC(C)C)C(=O)N[C@@H](CC(C)C)C(=O)N[C@@H](CCC(N)=O)C(=O)N[C@@H](CC(=O)O)C(=O)N[C@H](C(=O)N[C@@H](CCSC)C(=O)N[C@@H](CO)C(=O)N[C@@H](CCCN=C(N)N)C(N)=O)[C@@H](C)CC)C(C)C)[C@@H](C)O (stereo in doubt; 6) [listing 2 of 2 here] |  | Activity (Rattus norvegicus [4]): inactive |
| CC[C@H](C)[C@H](NC(=O)[C@H](C)NC(=O)[C@H](CC(=O)O)NC(=O)[C@@H](C)NC(=O)[C@@H](Cc1ccc(O)cc1)NC(C)=O)C(=O)N[C@@H](Cc1ccccc1)C(=O)N[C@H](C(=O)N[C@@H](CC(N)=O)C(=O)N[C@@H](CO)C(=O)N[C@@H](Cc1ccc(O)cc1)C(=O)N[C@@H](CCCN=C(N)N)C(=O)N[C@@H](CCCCN)C(=O)N[C@H](C(=O)N[C@@H](CC(C)C)C(=O)NCC(=O)N[C@@H](CCC(N)=O)C(=O)N[C@@H](CC(C)C)C(=O)N[C@@H](CO)C(=O)N[C@@H](C)C(=O)N[C@@H](CCCN=C(N)N)C(=O)N[C@@H](CCCCN)C(=O)N[C@@H](CC(C)C)C(=O)N[C@@H](CC(C)C)C(=O)N[C@@H](CCC(N)=O)C(=O)N[C@@H](CC(=O)O)C(=O)N[C@H](C(=O)N[C@@H](CCSC)C(=O)N[C@@H](CO)C(=O)N[C@@H](CCCN=C(N)N)C(N)=O)[C@@H](C)CC)C(C)C)[C@@H](C)O (stereo in doubt; 7) |  | Activity (Rattus norvegicus [4]): inactive |
